# Experimental data as given in PMC4388048 (Journal of medicinal chemistry, 2015).
# Legend:
# [1] = type: in vivo; conditions: CD-1 mice, 10 nmol intravenously, 4 h postinjection, N = 5
# Procedure, shortened: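 Anesthetised male CD-1 mice (~25 g; ketamine/xylazine i.p.) received test fluorophore intravenously. After 4 h of imaging, urine was collected from the bladder. Urine volume and optical absorbance were measured to estimate the amount of injected dye excreted.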
# [2] = Optical stability in serum; type: in vitro ADME, fetal bovine serum; conditions: 100% FBS, pH 7.4, 37 °C, 24 h
# [3] = Optical properties in 100% FBS; type: physicochemical; conditions: pH 7.4, 37 °C
# Procedure, shortened: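 Absorbance (200–1100 nm) and fluorescence (350–1000 nm) spectra were recorded for 1 µM test dye in 100% FBS, pH 7.4, using fibre-optic spectrometers. Excitation was 8 mW from a 655 or 765 nm laser diode, chosen by structure. Quantum yield was calibrated against oxazine 725 in ethylene glycol (QY 19%) and ICG in DMSO (QY 13%), with absorbance matched at 655 and 765 nm.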
# [4] = In vivo biodistribution and clearance by real-time NIR fluorescence imaging; conditions: CD-1 mice, 10 nmol intravenously, imaging over 4 h
# Procedure, shortened: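 Male CD-1 mice (~25 g) were anesthetised with ketamine 100 mg/kg and xylazine 10 mg/kg i.p., then given 10 nmol of test fluorophore intravenously. Real-time FLARE imaging used 760 nm excitation at 11 mW/cm2 with white light (400–650 nm). Colour and NIR images were acquired together at up to 15 Hz. Resected organs were also imaged. Exposure and normalisation were held constant.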
Molecule,Optical stability in serum [2],uptake in liver [4],other results
"CC1(C)C(/C=C/C=C/C=C/C=C2\N(CCCCS(=O)(=O)O)c3ccc4ccccc4c3C2(C)C)=[N+](CCCCS(=O)(=O)[O-])c2ccc3ccccc3c21 [ICG, indocyanine green]",–,–,Renal excretion amount in urine [1]: 3 % ID
"Br.Br.CC1(C)C(/C=C/C2=C(Oc3ccc(CCN)cc3)C(=C/C=C3/N(CCC[N+](C)(C)C)c4ccc(S(=O)(=O)[O-])cc4C3(C)C)/CCC2)=[N+](CCC[N+](C)(C)C)c2ccc(S(=O)(=O)[O-])cc21.[Br-] [compound 4, Mono(2-((E)-2-((E)-2-(4-(2-aminoethyl)phenoxy)-3-((E)-2-(3,3-dimethyl-5-sulfonato-1-(3-(trimethylammonio)propyl)-indolin-2-ylidene)ethylidene)cyclohex-1-en-1-yl)vinyl)-3,3-dimethyl-1-(3-(trimethylammonio)propyl)-3H-indol-1-ium-5-sulfonate) Tribromide]",least stable,–,molar extinction coefficient [3]: highest; quantum yield [3]: highest
"Br.Br.CC1(C)C(/C=C/C2=C(Sc3ccc(C(=O)O)cc3)C(=C/C=C3/N(CCC[N+](C)(C)C)c4ccc(S(=O)(=O)[O-])cc4C3(C)C)/CCC2)=[N+](CCC[N+](C)(C)C)c2ccc(S(=O)(=O)[O-])cc21.[Br-] [compound 8, Mono(2-((E)-2-((E)-2-((4-carboxyphenyl)thio)-3-((E)-2-(3,3-dimethyl-5-sulfonato-1-(3-(trimethylammonio)propyl)indolin-2-ylidene)ethylidene)cyclohex-1-en-1-yl)vinyl)-3,3-dimethyl-1-(3-(trimethylammonio)propyl)-3H-indol-1-ium-5-sulfonate) Tribromide]",–,weak uptake in liver,–
"Mono(2-((E)-2-((E)-2-((4-(aminomethyl)phenyl)thio)-3-((E)-2-(3,3-dimethyl-5-sulfonato-1-(3-(trimethylammonio)propyl)indolin-2-ylidene)ethylidene)cyclohex-1-en-1-yl)vinyl)-3,3-dimethyl-1-(3-(trimethylammonio)propyl)-3H-indol-1-ium-5-sulfonate) Tribromide [compound 11]",increased stability,–,–
"Mono(2-((E)-2-((E)-2-((4-(carboxymethyl)phenyl)thio)-3-((E)-2-(3,3-dimethyl-5-sulfonato-1-(3-(trimethylammonio)propyl)indolin-2-ylidene)ethylidene)cyclohex-1-en-1-yl)vinyl)-3,3-dimethyl-1-(3-(trimethylammonio)propyl)-3H-indol-1-ium-5-sulfonate) Tribromide [compound 9]",increased stability,weak uptake in liver,–
